Assay results gathered from unrelated publications.
Protocols differ between the studies behind these lines.
Target: Dual specificity mitogen-activated protein kinase kinase 4 (MAP2K4, Homo sapiens, UniProt P45985)
Sequence (P45985 1-399, as in one of the studies): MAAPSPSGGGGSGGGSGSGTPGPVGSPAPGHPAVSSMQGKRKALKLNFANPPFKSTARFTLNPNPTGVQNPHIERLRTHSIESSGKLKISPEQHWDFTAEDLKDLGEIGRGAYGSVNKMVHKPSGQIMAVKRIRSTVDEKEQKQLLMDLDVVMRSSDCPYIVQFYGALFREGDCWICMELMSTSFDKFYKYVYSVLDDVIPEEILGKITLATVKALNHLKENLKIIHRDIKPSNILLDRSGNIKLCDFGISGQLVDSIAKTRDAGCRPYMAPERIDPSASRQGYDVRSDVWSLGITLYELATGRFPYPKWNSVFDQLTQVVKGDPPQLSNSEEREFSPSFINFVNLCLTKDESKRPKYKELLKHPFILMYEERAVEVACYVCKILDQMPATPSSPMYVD

Structure (SMILES) | effect on | method | tested at | remaining binding
c1cnn2ncc(-c3ccnc(N4CCC45COC5)n3)c2c1 | binding | – | 1 µM | 62%
Nc1ncc2c(n1)-c1c([nH]c3ccc(C#CC4CC4)cc13)CCCC2 | binding | competition with immobilised ligand | 1 µM | 24%
CCC(=O)N[C@@H]1CC[C@H](C(=O)N(C)c2ccc(-c3nc4ccccc4o3)cc2)C1 | cell-free assay | competition with immobilised ligand | 1 µM | 100%
CN(C)c1nccc(-c2cnc3ncccn23)n1 | binding | – | 1 µM | 84%
COc1ncc2cc3ccccc3nc2c1C#N | cell-free assay | competition with immobilised ligand | 5 µM | 100%
N[C@H]1CCN(c2nccc(-c3cnn4ncccc34)n2)C1 | binding | – | 1 µM | 86%
O=C(c1ccc(Nc2ncc(Cl)c(-c3ccc(Cl)s3)n2)cc1)N1CCC(N2CCCC2)CC1 | binding | competition with immobilised ligand | 1 µM | 42%
Nc1c(C(=O)NCc2ccc(C(=O)NCCCC3CCCCC3)cc2)cnn1-c1ccccc1 | cell-free assay | competition with immobilised ligand | 0.1 µM | 100%
CNC(=O)[C@@H]1CC[C@@H](n2c(-c3ccc4cnccc4c3)nc3ccc(C(=O)NCc4cccc(C(N)=O)c4)cc32)C1 | binding | competition with immobilised ligand | 1 µM | 100%
CO[C@H]1CC[C@H](CNc2ccc(S(=O)(=O)NC(=O)c3ccc(N4CCN(CC5=C(c6ccc(Cl)cc6)CC(C)(C)CC5)CC4)cc3Oc3cnc4[nH]ccc4c3)cc2[N+](=O)[O-])CC1 | cell-free assay | competition with immobilised ligand | 1 µM | 98%
O=C(NCC1CCOCC1)c1n[nH]cc1NC(=O)c1c(F)cccc1F | binding | competition with immobilised ligand | 1 µM | 68%
C[C@@H]1CCN(c2nccc(-c3cnn4ncccc34)n2)C1 | binding | – | 1 µM | 69%
O=C(NCCCN1CCOCC1)c1ccc(Nc2nccc(-c3cc4ccccc4s3)n2)cc1 | binding | competition with immobilised ligand | 1 µM | 69%
Cc1cnn2ncc(-c3ccnc(N(C)C)n3)c2c1 | binding | – | 1 µM | 100%
CS(=O)(=O)NCC[C@H](NC(=O)c1cncc2c1cnn2-c1ccc(F)cc1)c1ccnc(S(C)(=O)=O)c1 | cell-free assay | competition with immobilised ligand | 1 µM | 100%
COc1ccnn2ncc(-c3ccnc(N(C)C)n3)c12 | binding | – | 1 µM | 100%
COc1cc(-c2cn(C3CCc4ccccc4N(CC(F)(F)F)C3=O)nn2)ccc1-n1ccc(C)n1 (centres unmarked) | cell-free assay | competition with immobilised ligand | 1 µM | 100%
O=C(c1ccc(Nc2ncc(Cl)c(-c3cc4ccccc4s3)n2)cc1)N1CCC(N2CCCC2)CC1 | binding | competition with immobilised ligand | 1 µM | 69%
Cc1nc(C2CCN(C(=O)c3ccc(OC(F)(F)F)cc3N)CC2)c2ncc(N3CCN(C)CC3)cc2n1 | cell-free assay | competition with immobilised ligand | 1 µM | 100%
COc1cnc(Nc2cccc(S(N)(=O)=O)c2)nc1N1CCN(c2ccccc2)C(=O)C1 | binding | competition with immobilised ligand | 1 µM | 71%
